Experimental data reported in ChEMBL document CHEMBL1154741, “Radiosynthesis and radiopharmacological evaluation of cyclin-dependent kinase 4 (Cdk4) inhibitors” (Eur J Med Chem, 2010).

Columns and labels:
[1] = target: Cyclin-dependent kinase 4 (Homo sapiens, UniProt P11802); assay: Inhibition of CDK4
[2] = target: Cyclin-dependent kinase 2 (Homo sapiens, UniProt P24941); assay: Inhibition of CDK2
[3] = target: Cyclin-dependent kinase 1 (Homo sapiens, UniProt P06493); assay: Inhibition of CDK1
[4] = Stability in ethanol after 30 mins by HPLC; assay type: physicochemical; settings: read-out: Stability
Summary of the method: (§1)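 50 kBq radiotracer was added to 1 mL of PBS (0.1 M, pH 7.4), ethanol, culture medium (RPMI + 10% FKS + 1% pen/strep) or fresh rat plasma and held at 37 °C for 30 min or 24 h. Samples were analysed by radio-HPLC on a C18 column with a Soerensen buffer (0.01 M, pH 7.4)/methanol gradient; intact tracer is reported as percent.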

[5] = Lipophilicity log D at pH 7.4; assay type: physicochemical; settings: buffer
[6] = Stability in ethanol after 24 hrs by HPLC; assay type: physicochemical; settings: read-out: Stability; summary of the method: as §1
[7] = test system: Kidney; assay: Biodistribution in Wistar rat kidney at 0.2 to 0.3 MBq, iv after 5 mins; assay type: ADME, organism-based; settings: in vivo
Summary of the method: (§2)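 Normal male Wistar rats (180 ± 20 g) given a single iv tail-vein injection of 0.2–0.3 MBq radiotracer in solution containing 1% HSA. Under ether anaesthesia at 5 min p.i., blood was taken by heart puncture and the animals euthanized. Organs were removed, weighed and counted in a calibrated well counter. Results are SUV = (organ activity/organ weight)/(given activity/body weight); mean ± SD, n = 8.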

[8] = test system: Liver; assay: Biodistribution in Wistar rat liver at 0.2 to 0.3 MBq, iv after 5 mins; assay type: ADME, organism-based; settings: in vivo; summary of the method: as §2
[9] = Stability in cell culture medium after 24 hrs by HPLC; assay type: physicochemical; settings: read-out: Stability; summary of the method: as §1
[10] = Stability in PBS buffer at pH7.4 after 30 mins by HPLC; assay type: physicochemical; settings: pH 7.4, read-out: Stability; summary of the method: as §1
[11] = test system: FaDu; assay: Cellular uptake in human FADU cells measured per mg of protein at 25 kBq after 1 hr; assay type: ADME, cell-based
Summary of the method: (§3)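 HT-29 cells in McCoy's 5A and FaDu cells in RPMI 1640, both with 10% FBS, were seeded at 5 × 10⁴ cells/well and left overnight. About 25 kBq radiotracer in 0.25 mL medium was added at 37 °C. Cells were washed three times with ice-cold PBS, lysed in 0.1 M NaOH/1% SDS and gamma-counted. Protein was measured by BCA; results are %ID/mg protein.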

[12] = test system: Lung; assay: Biodistribution in Wistar rat lung at 0.2 to 0.3 MBq, iv after 5 mins; assay type: ADME, organism-based; settings: in vivo; summary of the method: as §2
[13] = Stability in Wistar rat plasma after 24 hrs; assay type: ADME, cell-free; settings: read-out: Stability; summary of the method: as §1
[14] = Stability in Wistar rat plasma after 30 mins; assay type: ADME, cell-free; settings: read-out: Stability; summary of the method: as §1
[15] = Stability in PBS buffer at pH7.4 after 24 hrs by HPLC; assay type: physicochemical; settings: pH 7.4, read-out: Stability; summary of the method: as §1
[16] = test system: HT-29; assay: Cellular uptake in human HT-29 cells measured per mg of protein at 25 kBq after 1 hr; assay type: ADME, cell-based; settings: ht-29, 1 h; summary of the method: as §3

Sequence of Cyclin-dependent kinase 4 (P11802 whole entry): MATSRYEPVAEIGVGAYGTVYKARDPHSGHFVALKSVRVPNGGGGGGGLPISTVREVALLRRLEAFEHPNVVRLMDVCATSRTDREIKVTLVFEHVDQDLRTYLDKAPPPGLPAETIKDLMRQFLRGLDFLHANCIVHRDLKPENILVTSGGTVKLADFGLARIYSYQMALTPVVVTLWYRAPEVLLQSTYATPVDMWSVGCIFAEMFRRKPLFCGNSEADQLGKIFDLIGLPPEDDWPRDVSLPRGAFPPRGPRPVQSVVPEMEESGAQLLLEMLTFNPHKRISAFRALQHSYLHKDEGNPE
Sequence of Cyclin-dependent kinase 1 (P06493 whole entry): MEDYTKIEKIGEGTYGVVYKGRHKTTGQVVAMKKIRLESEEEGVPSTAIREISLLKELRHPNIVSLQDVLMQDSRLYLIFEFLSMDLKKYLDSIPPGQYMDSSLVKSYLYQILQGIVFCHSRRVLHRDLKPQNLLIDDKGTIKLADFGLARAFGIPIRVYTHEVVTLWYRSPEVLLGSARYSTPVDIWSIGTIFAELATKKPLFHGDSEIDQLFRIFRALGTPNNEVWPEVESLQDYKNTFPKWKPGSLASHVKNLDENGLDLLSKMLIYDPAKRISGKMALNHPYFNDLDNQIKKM

| SMILES | IC50 [1] | IC50 [2] | IC50 [3] | remaining at 0.5 h [4] | logD [5] | remaining at 24 h [6] | SUV [7] | SUV [8] | remaining at 24 h [9] | remaining at 0.5 h [10] | Drug uptake [11] | SUV [12] | remaining at 24 h [13] | remaining at 0.5 h [14] | remaining at 24 h [15] | Drug uptake [16] |
| --- | --- | --- | --- | --- | --- | --- | --- | --- | --- | --- | --- | --- | --- | --- | --- | --- |
| O=c1ccc2cnc(Nc3ccc(N4CCC(CCCO)CC4)cc3)nc2n1C1CC2CCC1C2 (stereo not drawn) | < 20 nM | – | – | – | – | – | – | – | – | – | – | – | – | – | – | – |
| Cc1c(I)c(=O)n(C2CCCC2)c2nc(Nc3ccc(N4CCNCC4)cc3)ncc12 | < 20 nM | > 360 nM | > 360 nM | – | – | – | – | – | – | – | – | – | – | – | – | – |
| Cc1c([124I])c(=O)n(C2CCCC2)c2nc(Nc3ccc(N4CCNCC4)cn3)ncc12 | – | – | – | 98% | 1.99 | 97% | > 3.2 | > 3.2 | 97% | 97% | 900 %Idose | 8.43 | 94% | 94% | 95% | – |
| Cc1c([124I])c(=O)n(C2CCCC2)c2nc(Nc3ccc(N4CCNCC4)cc3)ncc12 | – | – | – | 93% | 2.77 | 94% | > 3.2 | > 3.2 | 96% | 92% | – | 8.67 | 94% | 93% | 86% | 750 %Idose |
